Assays:
Spleen [1] = assay: Biodistribution in ddY mouse spleen at 1 uCi/100 uL, iv after 2 mins by gamma counting; type: ADME, organism-based; details: in vivo
Spleen [2] = assay: Biodistribution in ddY mouse spleen at 1 uCi/100 uL, iv after 60 mins by gamma counting; type: ADME, organism-based; details: in vivo, 1 h
Thyroid gland [3] = assay: Biodistribution in ddY mouse thyroid at 1 uCi/100 uL, iv after 30 mins by gamma counting; type: ADME, organism-based; details: in vivo, 0.5 h
Blood [4] = assay: Biodistribution in ddY mouse blood at 1 uCi/100 uL, iv after 120 mins by gamma counting; type: ADME, organism-based; details: in vivo, 2 h
Outline: (§1)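 Normal female ddY mice (5 weeks, about 20 g; n = 4 per group) received radiotracer iv. Organs were removed and weighed at 2–120 min and counted in a γ-counter. Percent dose per gram of wet tissue was calculated against diluted aliquots of the injected material and reported as mean ± SD.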

Blood [5] = assay: Biodistribution in ddY mouse blood at 1 uCi/100 uL, iv after 60 mins by gamma counting; type: ADME, organism-based; details: in vivo, 1 h; outline: as §1
Brain [6] = assay: Biodistribution in ddY mouse brain at 1 uCi/100 uL, iv after 120 mins by gamma counting; type: ADME, organism-based; details: in vivo, 2 h; outline: as §1
Thyroid gland [7] = assay: Biodistribution in ddY mouse thyroid at 1 uCi/100 uL, iv after 60 mins by gamma counting; type: ADME, organism-based; details: in vivo, 1 h
Heart [8] = assay: Biodistribution in ddY mouse heart at 1 uCi/100 uL, iv after 60 mins by gamma counting; type: ADME, organism-based; details: in vivo, 1 h; outline: as §1
Liver [9] = assay: Biodistribution in ddY mouse liver at 1 uCi/100 uL, iv after 60 mins by gamma counting; type: ADME, organism-based; details: in vivo, 1 h
Stomach [10] = assay: Biodistribution in ddY mouse stomach at 1 uCi/100 uL, iv after 120 mins by gamma counting; type: ADME, organism-based; details: in vivo, 2 h
Kidney [11] = assay: Biodistribution in ddY mouse kidney at 1 uCi/100 uL, iv after 60 mins by gamma counting; type: ADME, organism-based; details: in vivo, 1 h
Stomach [12] = assay: Biodistribution in ddY mouse stomach at 1 uCi/100 uL, iv after 60 mins by gamma counting; type: ADME, organism-based; details: in vivo, 1 h
Spleen [13] = assay: Biodistribution in ddY mouse spleen at 1 uCi/100 uL, iv after 30 mins by gamma counting; type: ADME, organism-based; details: in vivo, 0.5 h
Heart [14] = assay: Biodistribution in ddY mouse heart at 1 uCi/100 uL, iv after 15 mins by gamma counting; type: ADME, organism-based; details: in vivo, 0.25 h; outline: as §1
Intestine [15] = assay: Biodistribution in ddY mouse intestine at 1 uCi/100 uL, iv after 2 mins by gamma counting; type: ADME, organism-based; details: in vivo; outline: as §1
Thyroid gland [16] = assay: Biodistribution in ddY mouse thyroid at 1 uCi/100 uL, iv after 15 mins by gamma counting; type: ADME, organism-based; details: in vivo, 0.25 h
Thyroid gland [17] = assay: Biodistribution in ddY mouse thyroid at 1 uCi/100 uL, iv after 2 mins by gamma counting; type: ADME, organism-based; details: in vivo
Lung [18] = assay: Biodistribution in ddY mouse lung at 1 uCi/100 uL, iv after 15 mins by gamma counting; type: ADME, organism-based; details: in vivo, 0.25 h
Heart [19] = assay: Biodistribution in ddY mouse heart at 1 uCi/100 uL, iv after 120 mins by gamma counting; type: ADME, organism-based; details: in vivo, 2 h; outline: as §1
Intestine [20] = assay: Biodistribution in ddY mouse intestine at 1 uCi/100 uL, iv after 15 mins by gamma counting; type: ADME, organism-based; details: in vivo, 0.25 h; outline: as §1
Spleen [21] = assay: Biodistribution in ddY mouse spleen at 1 uCi/100 uL, iv after 15 mins by gamma counting; type: ADME, organism-based; details: in vivo, 0.25 h
Thyroid gland [22] = assay: Biodistribution in ddY mouse thyroid at 1 uCi/100 uL, iv after 120 mins by gamma counting; type: ADME, organism-based; details: in vivo, 2 h
Brain [23] = assay: Ratio of drug uptake in ddY mouse brain at 1 uCi/100 uL, iv after 2 mins to drug uptake in ddY mouse brain at 1 uCi/100 uL, iv after 60 mins; type: ADME, organism-based; details: in vivo
Outline: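 Normal female ddY mice (5 weeks) received the radiotracer iv, and brain uptake (% ID/g, n = 4) was measured by gamma counting at 2 and 60 min. The index is brain uptake at 2 min divided by brain uptake at 60 min.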

Intestine [24] = assay: Biodistribution in ddY mouse intestine at 1 uCi/100 uL, iv after 60 mins by gamma counting; type: ADME, organism-based; details: in vivo, 1 h; outline: as §1
Brain [25] = assay: Biodistribution in ddY mouse brain at 1 uCi/100 uL, iv after 60 mins by gamma counting; type: ADME, organism-based; details: in vivo, 1 h; outline: as §1
Intestine [26] = assay: Biodistribution in ddY mouse intestine at 1 uCi/100 uL, iv after 120 mins by gamma counting; type: ADME, organism-based; details: in vivo, 2 h; outline: as §1
Stomach [27] = assay: Biodistribution in ddY mouse stomach at 1 uCi/100 uL, iv after 15 mins by gamma counting; type: ADME, organism-based; details: in vivo, 0.25 h
Blood [28] = assay: Biodistribution in ddY mouse blood at 1 uCi/100 uL, iv after 2 mins by gamma counting; type: ADME, organism-based; details: in vivo; outline: as §1
Liver [29] = assay: Biodistribution in ddY mouse liver at 1 uCi/100 uL, iv after 120 mins by gamma counting; type: ADME, organism-based; details: in vivo, 2 h
Lung [30] = assay: Biodistribution in ddY mouse lung at 1 uCi/100 uL, iv after 30 mins by gamma counting; type: ADME, organism-based; details: in vivo, 0.5 h
Brain [31] = assay: Biodistribution in ddY mouse brain at 1 uCi/100 uL, iv after 2 mins by gamma counting; type: ADME, organism-based; details: in vivo; outline: as §1
Heart [32] = assay: Biodistribution in ddY mouse heart at 1 uCi/100 uL, iv after 30 mins by gamma counting; type: ADME, organism-based; details: in vivo, 0.5 h; outline: as §1
Stomach [33] = assay: Biodistribution in ddY mouse stomach at 1 uCi/100 uL, iv after 30 mins by gamma counting; type: ADME, organism-based; details: in vivo, 0.5 h
Stomach [34] = assay: Biodistribution in ddY mouse stomach at 1 uCi/100 uL, iv after 2 mins by gamma counting; type: ADME, organism-based; details: in vivo
Heart [35] = assay: Biodistribution in ddY mouse heart at 1 uCi/100 uL, iv after 2 mins by gamma counting; type: ADME, organism-based; details: in vivo; outline: as §1
Kidney [36] = assay: Biodistribution in ddY mouse kidney at 1 uCi/100 uL, iv after 30 mins by gamma counting; type: ADME, organism-based; details: in vivo, 0.5 h
Lung [37] = assay: Biodistribution in ddY mouse lung at 1 uCi/100 uL, iv after 120 mins by gamma counting; type: ADME, organism-based; details: in vivo, 2 h
Kidney [38] = assay: Biodistribution in ddY mouse kidney at 1 uCi/100 uL, iv after 2 mins by gamma counting; type: ADME, organism-based; details: in vivo; outline: as §1
Lung [39] = assay: Biodistribution in ddY mouse lung at 1 uCi/100 uL, iv after 60 mins by gamma counting; type: ADME, organism-based; details: in vivo, 1 h
Kidney [40] = assay: Biodistribution in ddY mouse kidney at 1 uCi/100 uL, iv after 15 mins by gamma counting; type: ADME, organism-based; details: in vivo, 0.25 h; outline: as §1
Kidney [41] = assay: Biodistribution in ddY mouse kidney at 1 uCi/100 uL, iv after 120 mins by gamma counting; type: ADME, organism-based; details: in vivo, 2 h; outline: as §1
Lung [42] = assay: Biodistribution in ddY mouse lung at 1 uCi/100 uL, iv after 2 mins by gamma counting; type: ADME, organism-based; details: in vivo
Brain [43] = assay: Biodistribution in ddY mouse brain at 1 uCi/100 uL, iv after 15 mins by gamma counting; type: ADME, organism-based; details: in vivo, 0.25 h; outline: as §1
Liver [44] = assay: Biodistribution in ddY mouse liver at 1 uCi/100 uL, iv after 15 mins by gamma counting; type: ADME, organism-based; details: in vivo, 0.25 h
Intestine [45] = assay: Biodistribution in ddY mouse intestine at 1 uCi/100 uL, iv after 30 mins by gamma counting; type: ADME, organism-based; details: in vivo, 0.5 h; outline: as §1
Liver [46] = assay: Biodistribution in ddY mouse liver at 1 uCi/100 uL, iv after 30 mins by gamma counting; type: ADME, organism-based; details: in vivo, 0.5 h
Spleen [47] = assay: Biodistribution in ddY mouse spleen at 1 uCi/100 uL, iv after 120 mins by gamma counting; type: ADME, organism-based; details: in vivo, 2 h
Blood [48] = assay: Biodistribution in ddY mouse blood at 1 uCi/100 uL, iv after 30 mins by gamma counting; type: ADME, organism-based; details: in vivo, 0.5 h; outline: as §1
[49] = Partition coefficient, log D of the compound; type: physicochemical; details: octanol/water
Outline: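 Radiotracer partitioned between n-octanol and PBS: vortexed 3 min at room temperature, centrifuged 5 min at 3000 rpm. Weighed samples of the octanol (100 μL) and buffer (500 μL) layers were counted. log D is the log of the ratio of counts per gram, octanol versus PBS.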

Liver [50] = assay: Biodistribution in ddY mouse liver at 1 uCi/100 uL, iv after 2 mins by gamma counting; type: ADME, organism-based; details: in vivo
Blood [51] = assay: Biodistribution in ddY mouse blood at 1 uCi/100 uL, iv after 15 mins by gamma counting; type: ADME, organism-based; details: in vivo, 0.25 h; outline: as §1
Brain [52] = assay: Biodistribution in ddY mouse brain at 1 uCi/100 uL, iv after 30 mins by gamma counting; type: ADME, organism-based; details: in vivo, 0.5 h; outline: as §1

Structure (SMILES): CNc1ccc(/C=C/C(=O)/C=C/c2ccc([125I])cc2)cc1
- Drug uptake (Spleen [1]): 4.57 % ID/g
- Drug uptake (Spleen [2]): 1.52 % ID/g
- Drug uptake (Thyroid gland [3]): 27.78 % ID/g
- Drug uptake (Blood [4]): 4.46 % ID/g
- Drug uptake (Blood [5]): 3.35 % ID/g
- Drug uptake (Brain [6]): 0.54 % ID/g
- Drug uptake (Thyroid gland [7]): 23.96 % ID/g
- Drug uptake (Heart [8]): 1.74 % ID/g
- Drug uptake (Liver [9]): 22.63 % ID/g
- Drug uptake (Stomach [10]): 4.49 % ID/organ
- Drug uptake (Kidney [11]): 10.46 % ID/g
- Drug uptake (Stomach [12]): 3.34 % ID/organ
- Drug uptake (Spleen [13]): 2.22 % ID/g
- Drug uptake (Heart [14]): 4.14 % ID/g
- Drug uptake (Intestine [15]): 3.53 % ID/g
- Drug uptake (Thyroid gland [16]): 28.09 % ID/g
- Drug uptake (Thyroid gland [17]): 18.2 % ID/g
- Drug uptake (Lung [18]): 7.42 % ID/g
- Drug uptake (Heart [19]): 1.91 % ID/g
- Drug uptake (Intestine [20]): 10.33 % ID/g
- Drug uptake (Spleen [21]): 3.36 % ID/g
- Drug uptake (Thyroid gland [22]): 72.93 % ID/g
- Ratio (Brain [23]): 6.59
- Drug uptake (Intestine [24]): 23.62 % ID/g
- Drug uptake (Brain [25]): 0.71 % ID/g
- Drug uptake (Intestine [26]): 41.29 % ID/g
- Drug uptake (Stomach [27]): 3.82 % ID/organ
- Drug uptake (Blood [28]): 7.48 % ID/g
- Drug uptake (Liver [29]): 27.83 % ID/g
- Drug uptake (Lung [30]): 6.18 % ID/g
- Drug uptake (Brain [31]): 4.68 % ID/g
- Drug uptake (Heart [32]): 3.29 % ID/g
- Drug uptake (Stomach [33]): 3.17 % ID/organ
- Drug uptake (Stomach [34]): 3.26 % ID/organ
- Drug uptake (Heart [35]): 8.11 % ID/g
- Drug uptake (Kidney [36]): 15.54 % ID/g
- Drug uptake (Lung [37]): 3.9 % ID/g
- Drug uptake (Kidney [38]): 14.73 % ID/g
- Drug uptake (Lung [39]): 3.5 % ID/g
- Drug uptake (Kidney [40]): 16.49 % ID/g
- Drug uptake (Kidney [41]): 13.43 % ID/g
- Drug uptake (Lung [42]): 9.67 % ID/g
- Drug uptake (Brain [43]): 2.62 % ID/g
- Drug uptake (Liver [44]): 40.83 % ID/g
- Drug uptake (Intestine [45]): 13.19 % ID/g
- Drug uptake (Liver [46]): 23.88 % ID/g
- Drug uptake (Spleen [47]): 1.23 % ID/g
- Drug uptake (Blood [48]): 4.84 % ID/g
- logD [49]: 3.55
- Drug uptake (Liver [50]): 39.22 % ID/g
- Drug uptake (Blood [51]): 6.02 % ID/g
- Drug uptake (Brain [52]): 1.38 % ID/g
